Measured values from ChEMBL document CHEMBL4371093, “Divirensols: Sesquiterpene Dimers from the Australian Termite Nest-Derived Fungus Trichoderma virens CMB-TN16” (J Nat Prod, 2019).
Calls of active or inactive are those of the source. The rule behind the calls is not given here.

Key:
[1] = Inhibition of DNA polymerase (unknown origin); design: species or system Homo sapiens
HeLa = assay: Growth inhibition of human HeLa cells; type: functional; conditions: read-out: LD50 (the source's name)
MCF7 = assay: Growth inhibition of human MCF7 cells; type: functional; conditions: read-out: LD50 (the source's name)
SW-620 = assay: Growth inhibition of human SW620 cells up to 30 uM after 48 hrs by MTT assay; type: functional, cell-based
Summary of the method: (§1)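 Adherent cells grown with 10% FBS, 2 mM L-glutamine and penicillin/streptomycin at 37 °C, 5% CO2. Seeded at 3000 cells/well and attached for 18 h. Compound added at a final 30 μM in 1% DMSO for 48 h. MTT then added (final 0.5 mg/mL) for 4 h, formazan dissolved in DMSO, absorbance read at 580 nm. Negative control 1% DMSO, doxorubicin positive control. Run in duplicate. IC50 versus negative control.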

NCI-H460 = assay: Growth inhibition of human NCI-H460 cells up to 30 uM after 48 hrs by MTT assay; type: functional, cell-based; summary of the method: as §1
Staphylococcus aureus = assay: Antibacterial activity against Staphylococcus aureus ATCC 25923 up to 30 uM after 24 hrs by spectrophotometric method; type: functional, organism-based
Summary of the method: (§2)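 Bacteria grown on tryptic soy agar at 37 °C for 24 h. One colony moved to tryptic soy broth and adjusted to 10^4−10^5 CFU/mL. Compound in DMSO, diluted with water to a 600 μM stock in 20% DMSO, then added to broth at a final 30 μM in 1% DMSO. Incubated 37 °C for 24 h, OD600 read. Rifampicin positive control. IC50 taken as 50% growth inhibition.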

Bacillus spizizenii = assay: Antibacterial activity against Bacillus subtilis ATCC 6633 up to 30 uM after 24 hrs by spectrophotometric method; type: functional, organism-based; summary of the method: as §2
Escherichia coli = assay: Antibacterial activity against Escherichia coli ATCC 25922 up to 30 uM after 24 hrs by spectrophotometric method; type: functional, organism-based; summary of the method: as §2

| Compound | IC50 [1] | CC50 (HeLa) | CC50 (MCF7) | growth inhibition (GI) (SW-620) | growth inhibition (GI) (NCI-H460) | Activity (Staphylococcus aureus) | Activity (Bacillus spizizenii) | Activity (Escherichia coli) |
| --- | --- | --- | --- | --- | --- | --- | --- | --- |
| CC(C)C1CCC(O)(COC(=O)C2=CC3C(C(C)C)CCC4(CO4)C3C(=O)OC2)C2C(=O)OCC(C(=O)O)=CC12 (stereo not drawn) | 30.8 µM | 33 µM | 31.6 µM | – | – | – | – | – |
| CC(C)[C@H]1CC[C@@](O)(COC(=O)/C(=C/[C@H]2C3=C(CC[C@@H]2C(C)C)COC3=O)CO)[C@@H](C(=O)O)[C@@H]1/C=C(\CO)C(=O)O | – | – | – | inactive | inactive | inactive | inactive | inactive |
| CC(C)[C@H]1CC[C@@](O)(COC(=O)/C(=C/[C@H]2C=C(CO)CC[C@@H]2C(C)C)CO)[C@H]2C(=O)OCC(C(=O)O)=C[C@H]12 | – | – | – | inactive | inactive | inactive | inactive | inactive |
| CC(C)[C@H]1CC[C@@]2(OC(=O)/C(=C/[C@H]3C4=C(CC[C@@H]3C(C)C)COC4=O)CO)COC(=O)[C@H]2[C@@H]1/C=C(\CO)C(=O)O | – | – | – | inactive | inactive | inactive | inactive | inactive |
| CC(C)[C@H]1CCC(CO)=C[C@@H]1/C=C(\CO)C(=O)O | – | – | – | inactive | inactive | inactive | inactive | inactive |
| CC(=O)OC/C(=C\[C@H]1C=C(CO)CC[C@@H]1C(C)C)C(=O)O | – | – | – | inactive | inactive | inactive | inactive | inactive |
| CC(C)[C@H]1CC[C@@](O)(COC(=O)/C(=C/[C@H]2C3=C(CC[C@@H]2C(C)C)COC3=O)CO)[C@H]2C(=O)OCC(C(=O)O)=C[C@H]12 | – | – | – | inactive | inactive | inactive | inactive | inactive |
| CC(=O)OCC1=C[C@H](/C=C(\CO)C(=O)O)[C@@H](C(C)C)CC1 | – | – | – | inactive | inactive | inactive | inactive | inactive |
| CC(C)[C@H]1CC[C@@]2(OC(=O)/C(=C/[C@H]3C=C(CO)CC[C@@H]3C(C)C)CO)COC(=O)[C@H]2[C@@H]1/C=C(\CO)C(=O)O | – | – | – | inactive | inactive | inactive | inactive | inactive |
| CC(C)[C@H]1CC[C@@](O)(COC(=O)/C(=C/[C@@H]2[C@@H](C(C)C)CC[C@@]3(O)COC(=O)[C@@H]23)CO)[C@H]2C(=O)OCC(C(=O)O)=C[C@H]12 | – | – | – | inactive | inactive | inactive | inactive | inactive |
| CC(C)[C@H]1CC[C@@](O)(COC(=O)C2=C[C@H]3[C@@H](OC2)[C@H](CO)CC[C@@H]3C(C)C)[C@H]2C(=O)OCC(C(=O)O)=C[C@H]12 | – | – | – | inactive | inactive | inactive | inactive | inactive |
